The text below walks through data of ChEMBL document CHEMBL1125051, “Synthesis and antineoplastic properties of ether-linked thioglycolipids” (1990).

Assay [1] in a line: Compound was evaluated for WEHI-3B cell viability after 48 hour at a concentration of 30 uM of compound was reported. Format: functional, Mus musculus. A digest of the protocol:
(§1)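 WEHI-3B cells were treated with drug at 0–30 μM for 24 or 48 h in RPMI 1640 with 10% FBS at 37 °C. Cells were then diluted 1:10 in 2.5% trypan blue and counted by light microscopy, with dye-stained cells scored dead. Viability is given as % of untreated control.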

The subject of the next assay is R6X-B15. In words: Antineoplastic activity against R6X-B15 cell line in which [3H]thymidine was incorporated into DNA. Format: functional, Mus musculus. The method, boiled down:
(§2)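 Mouse leukemic/myeloma/hybridoma lines kept at 37 °C in RPMI 1640 with 10% heat-inactivated FBS, penicillin, streptomycin, 50 μM mercaptoethanol. 2×10^4 cells/well exposed to drug at 40 μM for 48 h. Drug was diluted from 0.1 M ethanol stock into medium, and controls received ethanol-containing medium. [3H]thymidine (0.1 μCi/well) was then added for 24 h. Cells were harvested onto glass-fibre filters and water-washed, and DNA-incorporated counts were taken by scintillation as % of control.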

A short description of assay [2]: Compound was evaluated for WEHI-3B cell viability after 24 hour at a concentration of 0 uM of compound was reported. Format: functional, Mus musculus. The method, boiled down: as §1
Assay [3] in a line: Compound was evaluated for WEHI-3B cell viability after 24 hour at a concentration of 30 uM of compound was reported. Format: functional, Mus musculus. A digest of the protocol: as §1
A further assay concerns WEHI3B. In words: Antineoplastic activity against WEHI 3B cell line in which [3H]thymidine was incorporated into DNA. Format: functional, Mus musculus. Set-up: concentration or dose not given beside the values. A digest of the protocol: as §2
Another assay relates to X63/OMIL3 cell line. In words: Antineoplastic activity against X63/OMIL3 cell line in which [3H]thymidine was incorporated into DNA. Format: functional, Mus musculus. Also on record: concentration or dose not given beside the values. A digest of the protocol: as §2
Assay [4] in a line: Compound was evaluated for WEHI-3B cell viability after 48 hour at a concentration of 5 uM of compound was reported. Format: functional, Mus musculus. A digest of the protocol:
as §1

A short description of assay [5]: Compound was evaluated for WEHI-3B cell viability after 24 hour at a concentration of 1.25 uM of compound was reported. Format: functional, Mus musculus. The method, boiled down: as §1
The nature of assay [6]: Compound was evaluated for WEHI-3B cell viability after 24 hour at a concentration of 2.5 uM of compound was reported. Format: functional, Mus musculus. The method, boiled down:
as §1

The nature of assay [7]: Compound was evaluated for WEHI-3B cell viability after 48 hour at a concentration of 0 uM of compound was reported. Format: functional, Mus musculus. A digest of the protocol:
as §1

The nature of assay [8]: Compound was evaluated for WEHI-3B cell viability after 24 hour at a concentration of 10 uM of compound was reported. Format: functional, Mus musculus. The method, boiled down:
as §1

Another assay relates to C653. In words: Antineoplastic activity against C653 cell line in which [3H]-thymidine was incorporated into DNA. Also on record: concentration or dose not given beside the values. Format: functional, Mus musculus. A digest of the protocol: as §2
Assay [9] in a line: Compound was evaluated for WEHI-3B cell viability after 48 hour at a concentration of 1.25 uM of compound was reported. Format: functional, Mus musculus. A digest of the protocol:
as §1

Assay [10] in a line: Compound was evaluated for WEHI-3B cell viability after 48 hour at a concentration of 2.5 uM of compound was reported. Format: functional, Mus musculus. A digest of the protocol:
as §1

Assay [11] in a line: Compound was evaluated for WEHI-3B cell viability after 24 hour at a concentration of 5 uM of compound was reported. Format: functional, Mus musculus. The method, boiled down: as §1
Assay [12] can be described thus: Compound was evaluated for WEHI-3B cell viability after 48 hour at a concentration of 10 uM of compound was reported. Format: functional, Mus musculus. The method, boiled down: as §1
Assay [13] can be described thus: Time course effect on killing of WEHI 3B cells at 40 uM concentration, cells were incubated with it 24 hr before addition of [3H]-thymidine. Format: functional, cell-based. The settings on record: Mus musculus, WEHI3B. The method, boiled down: (§3)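 Mouse WEHI 3B cells (RPMI 1640, 10% heat-inactivated FBS, penicillin, streptomycin, 50 μM mercaptoethanol, 37 °C) were seeded at 2×10^4 cells/well. Drug was diluted from 0.1 M ethanol stock into medium, with an ethanol vehicle control. After the stated preincubation, [3H]thymidine (0.1 μCi/well) was added for a further 24 h at 37 °C. Cells were harvested on glass-fibre filters, water-washed and scintillation-counted. Result is % cell survival versus control, mean ± SD, n = 8.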

Assay [14] can be described thus: Time course effect on killing of WEHI 3B cells at 40 uM concentration, cells were incubated with it 0 mins before addition of [3H]thymidine. Format: functional, cell-based. The settings on record: Mus musculus, WEHI3B. A digest of the protocol:
as §3

Assay [15] in a line: Time course effect on killing of WEHI 3B cells at 40 uM concentration, cells were incubated with it 3 hr before addition of [3H]thymidine. Format: functional, cell-based. Conditions: Mus musculus, WEHI3B. The method, boiled down: as §3
The nature of assay [16]: Time course effect on killing of WEHI 3B cells at 30 uM concentration, cells were incubated with it 3 hr before addition of [3H]thymidine. Format: functional, cell-based. Conditions: Mus musculus, WEHI3B. The method, boiled down:
as §3

Assay [17] can be described thus: Time course effect on killing of WEHI 3B cells at 30 uM concentration, cells were incubated with it 0 minutes before addition of [3H]thymidine. Format: functional, cell-based. Conditions: Mus musculus, WEHI3B. A digest of the protocol:
as §3

A short description of assay [18]: Time course effect on killing of WEHI 3B cells at 30 uM concentration, cells were incubated with it 48 hours before addition of [3H]thymidine. Format: functional, cell-based. The settings on record: Mus musculus, WEHI3B. A digest of the protocol: as §3
Assay [19] can be described thus: Time course effect on killing of WEHI 3B cells at 40 uM concentration, cells were incubated with it 72 hr before addition of [3H]thymidine. Format: functional, cell-based. Conditions: Mus musculus, WEHI3B. The method, boiled down:
as §3

A short description of assay [20]: Time course effect on killing of WEHI 3B cells at 40 uM concentration, cells were incubated with it 48 hr before addition of [3H]thymidine. The settings on record: Mus musculus, WEHI3B. Format: functional, cell-based. A digest of the protocol: as §3
The nature of assay [21]: Time course effect on killing of WEHI 3B cells at 40 uM concentration, cells were incubated with it 6 hours before addition of [3H]-thymidine. Format: functional, cell-based. The settings on record: Mus musculus, WEHI3B. A digest of the protocol:
as §3

The nature of assay [22]: Time course effect on killing of WEHI 3B cells at 30 uM concentration, cells were incubated with it 6 hr before addition of [3H]thymidine. Conditions: Mus musculus, WEHI3B. Format: functional, cell-based. The method, boiled down: as §3
The nature of assay [23]: Time course effect on killing of WEHI 3B cells at 30 uM concentration, cells were incubated with it 72 hours before addition of [3H]thymidine. Format: functional, cell-based. The settings on record: Mus musculus, WEHI3B. The method, boiled down:
as §3

Assay [24] is described as follows: Time course effect on killing of WEHI 3B cells at 30 uM concentration, cells were incubated with it 24 hr before addition of [3H]thymidine. Conditions: Mus musculus, WEHI3B. Format: functional, cell-based. The method, boiled down:
as §3

The structures appear in SMILES notation.

As for `CCCCCCCCCCCCCCCCOC[C@H](COP(=O)([O-])OCC[N+](C)(C)C)OC`, the Viable cells in assay [1] was 0%; in assay [2], 100%; in assay [3], 0%; in assay [4], 1%; in [5], 44%; in assay [6], 39%. In addition, the Viable cells in assay [7] turned out to be 100%; in assay [8], 0%; in assay [9] it was 48%; in [10] it was 18%; in assay [11], 8%; in [12], 0%. The Control with R6X-B15 is 55%; in the assay on WEHI3B, 0.4%; in the assay on X63/OMIL3 cell line it was 3%; in the assay on C653, 4%.

`CCCCCCCCCCCCCCCCOC[C@H](CS[C@H]1O[C@@H](CO)[C@@H](O)[C@H](O)[C@H]1O)OC`: the Cell survival in [13] stood at 20%; in assay [14], 49%; in assay [15] it was 49%; in assay [16], 57%; in [17], 79%; in assay [18], 46%. For the same compound, the Cell survival came to 0% in assay [19]; 0.5% in assay [20]; 27% in [21]; 53% in assay [22]; 25% in [23]; 48% in assay [24]. Moreover, the Viable cells in assay [1] worked out at 0%; in [2] it was 100%; in [3], 48%; in assay [4] it was 25%; in [5] it was 90%; in assay [6], 75%. In addition, the Viable cells in assay [7] stood at 100%; in [8], 53%; in [9], 72%; in assay [10] it was 64%; in assay [11] it was 64%; in [12] it was 0.3%. Further, the Control with R6X-B15 came to 66%; in the assay on WEHI3B, 7%; with X63/OMIL3 cell line, 71%; in the assay on C653, 13%.

Turning to `CCCCCCCCCCCCCCCCOC[C@@H](CO[C@@H]1O[C@@H](CO)[C@@H](O)[C@H](O)[C@@H]1O)OC`, the Control with R6X-B15 is on record as 89%; in the assay with WEHI3B it was 82%; with X63/OMIL3 cell line, 95%; in the assay with C653, 70%.

Take `CCCCCCCCCCCCCCCCOC[C@H](CO[C@@H]1O[C@@H](CO)[C@@H](O)[C@H](O)[C@@H]1O)OC`: the Control in the assay on R6X-B15 is given as 75%; with WEHI3B it was 26%; in the assay with X63/OMIL3 cell line, 42%; in the assay on C653, 7%.

`CCCCCCCCCCCCCCCCOC[C@@H](COP(=O)([O-])OCC[N+](C)(C)C)OC`: the Control in the assay with R6X-B15 is reported as 45%; in the assay on WEHI3B, 0.3%; with X63/OMIL3 cell line, 2.5%; in the assay with C653 it was 5%.

As for `CCCCCCCCCCCCCCCCOC[C@H](CS[C@@H]1O[C@@H](CO)[C@@H](O)[C@H](O)[C@H]1O)OC`, the Control came out at 98% in the assay on R6X-B15, 80% with WEHI3B, 84% with X63/OMIL3 cell line and 78% with C653.
